How the values were obtained:
[1] = system: SK-BR-3; assay: Inhibition of Her2 degradation in human SKBR3 cells by ELISA; format: functional, cell-based
Procedure, shortened: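 Cellular ELISA in SKBR3 cells treated 24 h with compound, then methanol-fixed; Her2 detected with mouse anti-Her2 primary and peroxidase-conjugated anti-mouse secondary antibody; IC50 determined.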

[2] = Binding affinity to Hsp90 in pig spleen extract by Bradford protein assay; format: tissue-based, Sus scrofa
[3] = system: LNCaP; assay: Inhibition of cell proliferation in human LNCAP cells; format: functional, cell-based
Procedure, shortened: (§1)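 Cells seeded in 96-well plates; compound added 24 h later, then growth continued for a further 72 or 144 h depending on the line's growth rate before proliferation was measured.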

[4] = system: A-375; assay: Induction of Hsp70 in human A375 cells; format: functional, cell-based
Procedure, shortened: (§2)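 High content imaging: A375 cells treated 24 h with compound, fixed in 4% PBS-buffered formalin, probed with anti-Hsp70 or anti-phospho-S6 primary antibodies, then TRITC- or FITC-conjugated secondaries, and imaged.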

[5] = system: MCF7; assay: Inhibition of cell proliferation in human MCF7 cells; format: functional, cell-based; procedure, shortened: as §1
[6] = Inhibition of pS6 in A375 cells; format: cell-based; details: A-375; procedure, shortened: as §2
[7] = system: MDA-MB-231; assay: Inhibition of cell proliferation in human MDA-MB-231 cells; format: functional, cell-based; procedure, shortened: as §1
[8] = system: SW-620; assay: Inhibition of cell proliferation in human SW620 cells; format: functional, cell-based; procedure, shortened: as §1
[9] = system: NCI-H460; assay: Inhibition of cell proliferation in human NCI-H460 cells; format: functional, cell-based; procedure, shortened: as §1
[10] = system: HT-29; assay: Inhibition of cell proliferation in human HT29 cells; format: functional, cell-based; procedure, shortened: as §1
[11] = system: SK-MEL-5; assay: Inhibition of cell proliferation in human SKMEL5 cells; format: functional, cell-based; procedure, shortened: as §1
[12] = system: SK-BR-3; assay: Inhibition of Her2 degradation in human SKBR3 cells
[13] = system: PC-3; assay: Inhibition of cell proliferation in human PC3 cells; format: functional, cell-based; procedure, shortened: as §1
[14] = system: A-375; assay: Inhibition of cell proliferation in human A375 cells; format: functional, cell-based; procedure, shortened: as §1
[15] = Inhibition of pErk in AU565 cells; format: cell-based

| IC50 [1] [nM] | Kd [2] [nM] | Structure (SMILES) | other results |
| --- | --- | --- | --- |
| 6800 | 310 | NC(=O)c1ccc(-n2c3c(c4ccccc42)C(=O)CCC3)cc1NC1CCC1 |  |
| 5300 | 350 | CCCNc1cc(-n2c3c(c4ccccc42)C(=O)CCC3)ccc1C(N)=O |  |
| 5400 | 350 | NC(=O)c1ccc(-n2c3c(c4ccccc42)C(=O)CCC3)cc1NC1CC1 |  |
| 7000 |  | CC1CC(=O)c2c(n(-c3ccc(C(N)=O)c(NC4CC4)c3)c3ccccc23)C1 (centres undefined) |  |
| 31000 | 1900 | NC(=O)c1ccc(-n2c3c(c4ccccc42)C(=O)CCC3)cc1NCCN1CCCC1 |  |
| > 10000 | 2900 | NC(=O)c1ccc(-n2c3c(c4ccccc42)C(=O)CCC3)cc1N |  |
| 1300 | 270 | NC(=O)c1ccc(-n2c3c(c4ccccc42)C(=O)CCC3)cc1NCC1CC1 |  |
| 1300 | 250 | NC(=O)c1ccc(-n2c3c(c4cc(F)ccc42)C(=O)CCC3)cc1NC1CC1 |  |
| > 50000 | > 10000 | N#Cc1cc(-n2c3c(c4ccccc42)C(=O)CCC3)ccc1C(N)=O |  |
| 1200 | 900 | NC(=O)c1ccc(-n2c3c(c4ccccc42)C(=O)CCC3)cc1NC1CCC(O)CC1 (centres undefined) |  |
| 610 | 350 | CC1(C)CC(=O)c2c(n(-c3ccc(C(N)=O)c(NC4CC4)c3)c3ccccc23)C1 |  |
| 560 | 410 | NC(=O)c1ccc(-n2c3c(c4ccccc42)C(=O)CCC3)cc1NC1CCOCC1 | IC50 [3]: 700 nM; IC50 [4]: 230 nM; IC50 [5]: 290 nM; IC50 [6]: 70 nM; IC50 [7]: 960 nM; IC50 [8]: 260 nM; IC50 [9]: 900 nM; IC50 [10]: 370 nM; IC50 [11]: 340 nM; IC50 [12]: 560 nM; IC50 [13]: 820 nM; IC50 [14]: 400 nM; IC50 [15]: 590 nM |
| > 50000 | > 10000 | COc1cc(-n2c3c(c4ccccc42)C(=O)CCC3)ccc1C(N)=O |  |
| > 10000 | > 10000 | NC(=O)c1ccc(-n2c3c(c4ccccc42)C(=O)CCC3)cc1Br |  |
| 8900 |  | COCCNc1cc(-n2c3c(c4ccccc42)C(=O)CCC3)ccc1C(N)=O |  |

Further lines, the molecule ahead of its results:

| Structure (SMILES) | IC50 [1] [nM] | Kd [2] [nM] | other results |
| --- | --- | --- | --- |
| NC(=O)c1ccc(-n2c3c(c4cc(F)ccc42)C(=O)CCC3)cc1NN1CCOCC1 | 1600 | 270 |  |
| NC(=O)c1ccc(-n2c3c(c4ccccc42)C(=O)CCC3)cc1NCc1ccncc1 | 5000 | 820 |  |
| NC(=O)c1ccc(-n2c3c(c4ccccc42)C(=O)CCC3)cc1 | > 50000 | 1800 |  |
| CC1(C)CC(=O)c2c(n(-c3ccc(C(N)=O)cc3)c3ccccc23)C1 | > 50000 | 750 |  |
| COCCNc1cc(-n2c3c(c4cc(F)ccc42)C(=O)CCC3)ccc1C(N)=O | 4100 | 780 |  |
| CN(C)CCNc1cc(-n2c3c(c4cc(F)ccc42)C(=O)CCC3)ccc1C(N)=O | 34000 | 1200 |  |
| NC(=O)c1ccc(-n2c3c(c4cc(F)ccc42)C(=O)CCC3)cc1NCCCN1CCOCC1 | 2800 | 1100 |  |
| COc1ccc(CNc2cc(-n3c4c(c5ccccc53)C(=O)CCC4)ccc2C(N)=O)cc1 | > 10000 | > 10000 |  |
| NC(=O)c1ccc(-n2c3c(c4cc(F)ccc42)C(=O)CCC3)cc1NCc1cccnc1 | 6500 | 1100 |  |
| CC1CC(=O)c2c(n(-c3ccc(C(N)=O)c(Br)c3)c3ccccc23)C1 (centres undefined) |  | > 10000 |  |
| CC1(C)CC(=O)c2c(n(-c3ccc(C(N)=O)c(Nc4ccccc4)c3)c3ccccc23)C1 |  | > 10000 |  |
| C=CCNc1cc(-n2c3c(c4cc(F)ccc42)C(=O)CCC3)ccc1C(N)=O | 5400 | 250 |  |
| NC(=O)c1ccc(-n2c3c(c4ccccc42)C(=O)CCC3)cc1Nc1ccccc1 | 2100 | 1000 |  |
| NC(=O)c1ccc(-n2c3c(c4ccccc42)C(=O)CCC3)cc1NCc1ccccc1 | > 10000 | > 10000 |  |
| CC1CC(=O)c2c(n(-c3ccc(C(N)=O)c(NCC4CC4)c3)c3ccccc23)C1 (centres undefined) | 6900 | 2900 |  |
